Results as given in ChEMBL document CHEMBL4007396, “New diphenylmethane derivatives as peroxisome proliferator-activated receptor alpha/gamma dual agonists endowed with anti-proliferative effects and mitochondrial activity” (Eur J Med Chem, 2017).
Active and inactive are the calls of the source. No cut-off for these calls is given here.

Experiments:
[1] = target: T1, Bile acid receptor (Homo sapiens) (UniProt Q96RI1); experiment: Agonist activity at GAL4-fused human FXR LBD expressed in human HepG2 cells up to 2 uM after 20 hrs by luciferase reporter gene assay; type: cell-based
T1 sequence (whole entry): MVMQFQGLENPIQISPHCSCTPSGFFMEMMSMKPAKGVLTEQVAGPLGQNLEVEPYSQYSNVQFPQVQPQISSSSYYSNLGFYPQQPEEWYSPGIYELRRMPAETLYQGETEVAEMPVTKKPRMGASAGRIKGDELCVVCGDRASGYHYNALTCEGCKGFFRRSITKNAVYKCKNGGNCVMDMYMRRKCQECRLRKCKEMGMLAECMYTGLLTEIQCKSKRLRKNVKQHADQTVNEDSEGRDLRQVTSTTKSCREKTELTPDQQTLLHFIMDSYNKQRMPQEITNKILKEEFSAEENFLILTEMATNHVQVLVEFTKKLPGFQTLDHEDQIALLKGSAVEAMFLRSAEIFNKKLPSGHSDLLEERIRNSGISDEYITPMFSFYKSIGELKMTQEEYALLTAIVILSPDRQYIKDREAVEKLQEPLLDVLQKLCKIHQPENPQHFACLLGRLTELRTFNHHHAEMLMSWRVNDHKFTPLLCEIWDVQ
In short: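 HepG2 in MEM/10% FBS, calcium-phosphate co-transfection 24 h after seeding with GAL4-FXR-LBD (30 ng), pGAL5TKpGL3 luciferase reporter (100 ng) and pCMVβgal (250 ng); 4 h later, 20 h ligand exposure in triplicate. Luciferase normalized to β-galactosidase (ONPG); efficacy as % of maximal fold induction of chenodeoxycholic acid reference; tested up to 2 μM.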

[2] = target: T2, Peroxisome proliferator-activated receptor gamma (Homo sapiens, UniProt P37231); experiment: Binding affinity to PPARgamma (unknown origin) assessed as thermodynamic dissociation constant by SPR assay; settings: read-out: Kd
T2 sequence (P37231 whole entry): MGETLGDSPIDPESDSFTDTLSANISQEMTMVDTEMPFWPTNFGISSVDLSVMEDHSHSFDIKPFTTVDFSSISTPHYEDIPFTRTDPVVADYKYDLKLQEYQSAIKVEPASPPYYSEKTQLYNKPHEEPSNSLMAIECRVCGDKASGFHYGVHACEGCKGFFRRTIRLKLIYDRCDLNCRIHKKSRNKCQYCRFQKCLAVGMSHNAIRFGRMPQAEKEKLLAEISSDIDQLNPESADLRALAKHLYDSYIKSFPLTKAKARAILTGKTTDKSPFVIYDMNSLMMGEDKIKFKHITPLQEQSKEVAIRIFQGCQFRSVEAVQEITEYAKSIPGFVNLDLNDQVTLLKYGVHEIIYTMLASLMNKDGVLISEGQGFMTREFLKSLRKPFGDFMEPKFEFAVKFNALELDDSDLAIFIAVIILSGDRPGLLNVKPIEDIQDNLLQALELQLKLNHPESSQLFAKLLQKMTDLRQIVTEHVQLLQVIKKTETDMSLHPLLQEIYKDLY

[3] = target: T2, Peroxisome proliferator-activated receptor gamma; experiment: Transactivation of GAL4-fused human PPARgamma LBD expressed in human HepG2 cells after 20 hrs by luciferase reporter gene assay; type: cell-based
[4] = target: T3, Peroxisome proliferator-activated receptor alpha (Homo sapiens) (UniProt Q07869); experiment: Agonist activity at PPARalpha in human HepG2 cells assessed as increase in CPT1 mRNA level at 1 uM after 24 hrs by RT-PCR method; type: cell-based
T3 sequence (whole entry): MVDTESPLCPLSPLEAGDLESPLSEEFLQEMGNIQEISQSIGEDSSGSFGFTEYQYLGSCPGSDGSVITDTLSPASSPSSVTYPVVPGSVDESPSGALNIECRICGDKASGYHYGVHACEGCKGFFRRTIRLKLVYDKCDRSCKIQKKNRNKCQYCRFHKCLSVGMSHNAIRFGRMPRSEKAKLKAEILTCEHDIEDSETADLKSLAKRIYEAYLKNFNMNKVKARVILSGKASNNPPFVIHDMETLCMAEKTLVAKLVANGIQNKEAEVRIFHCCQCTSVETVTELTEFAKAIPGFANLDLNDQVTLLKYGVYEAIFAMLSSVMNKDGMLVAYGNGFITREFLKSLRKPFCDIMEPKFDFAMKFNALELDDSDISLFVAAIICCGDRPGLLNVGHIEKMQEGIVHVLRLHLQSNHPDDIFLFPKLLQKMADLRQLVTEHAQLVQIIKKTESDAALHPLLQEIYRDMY
In short: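 Serum-free HepG2 exposed 24 h to 1 μM test agent (Wy-14,643 reference at 50 μM). RNA extracted from 1x10⁶ cells; TaqMan real-time RT-PCR for CAC, CPT1 or PPARα, normalized to β-actin. Mean ± SD of three independent duplicate experiments; one-way ANOVA with Bonferroni test.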

[5] = target: T3, Peroxisome proliferator-activated receptor alpha (Homo sapiens); experiment: Agonist activity at PPARalpha in human HepG2 cells assessed as increase in CAC protein expression level at 1 uM after 48 hrs by Western blot method; type: cell-based
In short: (§1)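 HepG2 serum-depleted 24 h, then treated 48 h with 1 μM compound (Wy-14,643 at 50 μM as reference). Nitrocellulose immunoblots probed for CAC, CPT1 or PPARα with β-actin loading control, chemiluminescent detection; band densitometry expressed as fold change versus untreated cells; three independent experiments.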

[6] = target: T3, Peroxisome proliferator-activated receptor alpha (Homo sapiens); experiment: Agonist activity at PPARalpha in human HepG2 cells assessed as increase in CPT1 protein expression level at 1 uM after 48 hrs by Western blot method; type: cell-based; in short: as §1
[7] = target: T3, Peroxisome proliferator-activated receptor alpha (Homo sapiens); experiment: Agonist activity at PPARalpha in human HepG2 cells assessed as increase in mitochondrial mass at 1 uM by CellLight Mitochondria-GFP staining based fluorescent microscopic method relative to control; type: cell-based
In short: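 Serum-free HepG2 at 60% confluence transduced with Mitochondria-GFP BacMam 2.0 (50 particles/cell) and given 1 μM compound or 50 μM Wy-14,643 for 24 h. Imaged at 20x with GFP filters (ex 485/em 535 nm); separately, SDS/Tris pH 7.5 lysates read at ex 475, em 500-550 nm. Mean ± SD of three experiments, ANOVA/Bonferroni.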

[8] = target: T4, Peroxisome proliferator-activated receptor delta (Homo sapiens, UniProt Q03181); experiment: Binding affinity to PPARdelta (unknown origin) assessed as kinetic dissociation constant by SPR assay
T4 sequence (Q03181 whole entry): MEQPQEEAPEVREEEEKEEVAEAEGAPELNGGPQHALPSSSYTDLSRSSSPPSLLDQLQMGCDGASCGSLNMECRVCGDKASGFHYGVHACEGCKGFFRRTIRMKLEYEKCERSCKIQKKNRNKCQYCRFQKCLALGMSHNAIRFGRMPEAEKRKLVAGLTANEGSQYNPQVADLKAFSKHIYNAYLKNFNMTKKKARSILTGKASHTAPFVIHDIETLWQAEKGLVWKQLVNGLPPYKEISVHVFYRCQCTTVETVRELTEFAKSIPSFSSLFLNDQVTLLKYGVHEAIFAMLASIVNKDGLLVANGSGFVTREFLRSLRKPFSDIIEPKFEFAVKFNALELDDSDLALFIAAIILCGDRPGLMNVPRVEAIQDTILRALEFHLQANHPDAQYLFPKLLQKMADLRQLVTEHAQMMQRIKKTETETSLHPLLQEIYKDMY

Compound | Activity [1] | Kd [2] [nM] | EC50 [3] [nM] | Activity [4] | Activity [5] | Activity [6] | Activity [7] [%] | Kd [8]
C[C@H](Oc1ccc(Cc2ccc(OCc3coc(-c4ccccc4)n3)cc2)cc1)C(=O)O | inactive | 4.9 | 300 | Active | Active | Active | 30 | Not Active
C[C@@H](Oc1ccc(Cc2ccc(OCc3coc(-c4ccccc4)n3)cc2)cc1)C(=O)O | inactive | 3.7 | 280 | Active | Active | Active | 30 | Not Active
